According to ChEMBL document CHEMBL2331520, “Synthesis, surface tension properties and antibacterial activities of amphiphilic D-galactopyranose derivatives” (Eur J Med Chem, 2013):
≈ marks a conversion by molar mass, not a printed value.

Columns and labels:
Staphylococcus aureus = test: Antibacterial activity against Staphylococcus aureus subsp aureus CIP 53.154 assessed as growth inhibition at 30 degC after 24 hrs by liquid broth dilution method; type: functional; conditions: CIP 53.154, 24 h
How it was run: (§1)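 Strains kept at -80 °C in LB broth with 20% glycerol and grown from 1% (v/v) stock in nutritive broth (yeast extract 1 g/L, meat extract 2 g/L, peptone 5 g/L, NaCl 5 g/L) at 30 °C. Overnight culture adjusted to 0.5 McFarland (~1.5 × 10⁸ cfu/mL). Compound stock 1 g/L in DMSO, serially diluted in broth 1:2 to 1:512, mixed 1:1 with inoculum. Incubation 24 h, 150 rpm, 30 °C. OD600 read; MIC = lowest concentration with no OD increase in all replicates versus negative control.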

[1] = tested on: Mycolicibacterium smegmatis; test: Antibacterial activity against Mycobacterium smegmatis CIP 73.26 assessed as growth inhibition at 37 degC after 24 hrs by liquid broth dilution method; type: functional; conditions: CIP 73.26, 24 h
How it was run: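 Inoculum at 0.5 McFarland (~1.5 × 10⁸ cfu/mL). DMSO stock (1 g/L) serially diluted in the same medium 1:2 to 1:512. Shaken 24 h at 150 rpm, 37 °C. MIC = lowest concentration with no OD600 rise in any replicate versus negative control.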

Micrococcus luteus = test: Antibacterial activity against Micrococcus luteus CIP 53.45 assessed as growth inhibition at 30 degC after 24 hrs by liquid broth dilution method; type: functional; conditions: CIP 53.45, 24 h; how it was run: as §1
[2] = tested on: Geobacillus stearothermophilus; test: Antibacterial activity against Bacillus stearothermophilus ATTC 12980 assessed as growth inhibition at 30 degC after 24 hrs by liquid broth dilution method; type: functional; conditions: ATTC 12980, 24 h; how it was run: as §1
Sinorhizobium meliloti = test: Antibacterial activity against Sinorhizobium meliloti Rm1021 assessed as growth inhibition at 30 degC after 24 hrs by liquid broth dilution method; type: functional; conditions: Rm1021, 24 h; how it was run: as §1
Pseudomonas aeruginosa = test: Antibacterial activity against Pseudomonas aeruginosa CIP A22 assessed as growth inhibition at 30 degC after 24 hrs by liquid broth dilution method; type: functional; conditions: CIP A22, 24 h; how it was run: as §1
Escherichia coli = test: Antibacterial activity against Escherichia coli ATCC 10536 assessed as growth inhibition at 30 degC after 24 hrs by liquid broth dilution method; type: functional; conditions: ATCC 10536, 24 h; how it was run: as §1
Dickeya chrysanthemi = test: Antibacterial activity against Erwinia chrysanthemi EC3937 assessed as growth inhibition at 30 degC after 24 hrs by liquid broth dilution method; type: functional; conditions: EC3937, 24 h; how it was run: as §1
Enterobacter cloacae = test: Antibacterial activity against Enterobacter cloacae ATCC 13047 assessed as growth inhibition at 30 degC after 24 hrs by liquid broth dilution method; type: functional; conditions: ATCC 13047, 24 h; how it was run: as §1
Citrobacter freundii = test: Antibacterial activity against Citrobacter freundii ATCC 6750 assessed as growth inhibition at 30 degC after 24 hrs by liquid broth dilution method; type: functional; conditions: ATCC 6750, 24 h; how it was run: as §1
[3] = Critical micelle concentration of the compound by wilhelmy method; type: physicochemical
How it was run: (§2)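 Wilhelmy plate method at 293 K. Concentrated solution added stepwise from a syringe into ultrapure water, stirred gently 30 s after each addition, then equilibrium surface tension read. Each value is the mean of at least three measurements (SD within ±1.5% of mean). Transducer precision 0.1 mN/m; platinum plate flame-cleaned. Surface tension plotted against molar concentration to give CMC and γCMC.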

[4] = Gamma critical micelle concentration of the compound by wilhelmy method; type: physicochemical; how it was run: as §2

SMILES	MIC (Staphylococcus aureus) [µg/mL]	MIC [1] [µg/mL]	MIC (Micrococcus luteus) [µg/mL]	MIC [2] [µg/mL]	MIC (Sinorhizobium meliloti) [µg/mL]	MIC (Pseudomonas aeruginosa) [µg/mL]	MIC (Escherichia coli) [µg/mL]	MIC (Dickeya chrysanthemi) [µg/mL]	MIC (Enterobacter cloacae) [µg/mL]	MIC (Citrobacter freundii) [µg/mL]	CMC [3]	gammaCMC [4]
CCCCCCCCCCCCOCC#CCOC[C@H]1O[C@H](O)[C@H](O)[C@@H](O)[C@H]1O	62.5 (≈ 150 µM)	62.5 (≈ 150 µM)	3.91 (≈ 9.39 µM)	7.81 (≈ 18.7 µM)	31.2 (≈ 75 µM)	62.5 (≈ 150 µM)	62.5 (≈ 150 µM)	62.5 (≈ 150 µM)	62.5 (≈ 150 µM)	62.5 (≈ 150 µM)	0.032 mmol/L	35 mN/meter
O=C(N[C@H](CO)[C@H](O)c1ccc([N+](=O)[O-])cc1)C(Cl)Cl [CHLORAMPHENICOL]	< 0.98	1.95 (≈ 6.03 µM)	< 0.98	3.9 (≈ 12.1 µM)	< 0.98	1.95 (≈ 6.03 µM)	< 0.98	0.98 (≈ 3.03 µM)	< 0.98	7.8 (≈ 24.1 µM)		
CCCCCCCCCCCCOCCCCOC[C@H]1O[C@H](O)[C@H](O)[C@@H](O)[C@H]1O	125 (≈ 297 µM)	62.5 (≈ 149 µM)	15.6 (≈ 37.1 µM)	31.2 (≈ 74.3 µM)	62.5 (≈ 149 µM)	62.5 (≈ 149 µM)	62.5 (≈ 149 µM)	62.5 (≈ 149 µM)	62.5 (≈ 149 µM)	62.5 (≈ 149 µM)	0.023 mmol/L	48 mN/meter
CCCCCCCCOCCCCOC[C@H]1O[C@@H]2OC(C)(C)O[C@@H]2[C@H]2OC(C)(C)O[C@H]21	125 (≈ 281 µM)	62.5 (≈ 141 µM)	62.5 (≈ 141 µM)	62.5 (≈ 141 µM)	62.5 (≈ 141 µM)	62.5 (≈ 141 µM)	62.5 (≈ 141 µM)	62.5 (≈ 141 µM)	62.5 (≈ 141 µM)	62.5 (≈ 141 µM)		
CCCCCCCCOCCCCOC[C@H]1O[C@H](O)[C@H](O)[C@@H](O)[C@H]1O	125 (≈ 343 µM)	62.5 (≈ 171 µM)	62.5 (≈ 171 µM)	62.5 (≈ 171 µM)	62.5 (≈ 171 µM)	62.5 (≈ 171 µM)	62.5 (≈ 171 µM)	62.5 (≈ 171 µM)	62.5 (≈ 171 µM)	125 (≈ 343 µM)	0.3 mmol/L	30 mN/meter
CCCCCCCCOC[C@H]1O[C@@H]2OC(C)(C)O[C@@H]2[C@H]2OC(C)(C)O[C@H]21	≥ 250	≥ 250	≥ 250	≥ 250	≥ 250	≥ 250	≥ 250	≥ 250	≥ 250	≥ 250		
CCCCCCCCOC[C@H]1O[C@H](O)[C@H](O)[C@@H](O)[C@H]1O	≥ 250	≥ 250	≥ 250	≥ 250	≥ 250	≥ 250	≥ 250	≥ 250	≥ 250	≥ 250	12 mmol/L	28 mN/meter
CCCCCCCCOc1ccc(OC[C@H]2O[C@H](O)[C@H](O)[C@@H](O)[C@H]2O)cc1	125 (≈ 325 µM)	62.5 (≈ 163 µM)	62.5 (≈ 163 µM)	62.5 (≈ 163 µM)	62.5 (≈ 163 µM)	125 (≈ 325 µM)	62.5 (≈ 163 µM)	62.5 (≈ 163 µM)	62.5 (≈ 163 µM)	125 (≈ 325 µM)	Not Active	Not Active
CCCCCCCCOc1ccc(OC[C@H]2O[C@@H]3OC(C)(C)O[C@@H]3[C@H]3OC(C)(C)O[C@H]32)cc1	125 (≈ 269 µM)	62.5 (≈ 135 µM)	62.5 (≈ 135 µM)	62.5 (≈ 135 µM)	62.5 (≈ 135 µM)	125 (≈ 269 µM)	62.5 (≈ 135 µM)	62.5 (≈ 135 µM)	62.5 (≈ 135 µM)	125 (≈ 269 µM)		
CCCCCCCCCCCCOCC#CCOC[C@H]1O[C@@H]2OC(C)(C)O[C@@H]2[C@H]2OC(C)(C)O[C@H]21	125 (≈ 252 µM)	62.5 (≈ 126 µM)		15.6 (≈ 31.4 µM)	62.5 (≈ 126 µM)	62.5 (≈ 126 µM)	62.5 (≈ 126 µM)	62.5 (≈ 126 µM)	62.5 (≈ 126 µM)	62.5 (≈ 126 µM)		
CCCCCCCCOCC#CCOC[C@H]1O[C@@H]2OC(C)(C)O[C@@H]2[C@H]2OC(C)(C)O[C@H]21	125 (≈ 284 µM)	62.5 (≈ 142 µM)	62.5 (≈ 142 µM)	62.5 (≈ 142 µM)	62.5 (≈ 142 µM)	62.5 (≈ 142 µM)	62.5 (≈ 142 µM)	62.5 (≈ 142 µM)	62.5 (≈ 142 µM)	62.5 (≈ 142 µM)		
CCCCCCCCCCCCOc1ccc(OC[C@H]2O[C@@H]3OC(C)(C)O[C@@H]3[C@H]3OC(C)(C)O[C@H]32)cc1	125 (≈ 240 µM)	62.5 (≈ 120 µM)	31.2 (≈ 60 µM)	62.5 (≈ 120 µM)	62.5 (≈ 120 µM)	125 (≈ 240 µM)	62.5 (≈ 120 µM)	62.5 (≈ 120 µM)	62.5 (≈ 120 µM)	62.5 (≈ 120 µM)		
CCCCCCCCCCCCOC[C@H]1O[C@@H]2OC(C)(C)O[C@@H]2[C@H]2OC(C)(C)O[C@H]21	≥ 250	≥ 250	≥ 250	≥ 250	≥ 250	≥ 250	≥ 250	≥ 250	≥ 250	≥ 250		
CCCCCCCCCCCCOCCCCOC[C@H]1O[C@@H]2OC(C)(C)O[C@@H]2[C@H]2OC(C)(C)O[C@H]21	125 (≈ 250 µM)	31.2 (≈ 62.4 µM)	15.6 (≈ 31.2 µM)	31.2 (≈ 62.4 µM)	62.5 (≈ 125 µM)	62.5 (≈ 125 µM)	62.5 (≈ 125 µM)	62.5 (≈ 125 µM)	62.5 (≈ 125 µM)	62.5 (≈ 125 µM)		
